Published values collected from several papers.
Each line is one published result; the experiments were not run side by side.
CDK4 with cyclin D3: Cyclin-dependent kinase 4, with cyclin D3 (CDK4, Homo sapiens, UniProt P11802)
CDK4 with cyclin D1: Cyclin-dependent kinase 4, with cyclin D1 (CDK4, Homo sapiens, UniProt P11802)
CDK4: Cyclin-dependent kinase 4 (CDK4, Homo sapiens, UniProt P11802)

| SMILES | target | test | conditions | quantity | result |
| --- | --- | --- | --- | --- | --- |
| CNC(=O)Nc1ccc2c(c1)CC[C@@]21OC(=O)N(CC(=O)N(Cc2ccc(F)cc2)[C@@H](C)C(F)(F)F)C1=O | CDK4 with cyclin D3 | cell-free assay, competition with immobilised ligand | 1 µM | remaining binding | 79% |
| CN(C)c1nccc(-c2cnn3ncccc23)n1 | CDK4 with cyclin D1 | binding | 1 µM | remaining binding | 100% |
| CNC(=O)Nc1ccc2c(c1)[C@@]1(CC2)OC(=O)N(CC(=O)N(Cc2ccc(F)cc2)[C@@H](C)C(F)(F)F)C1=O | CDK4 | cell-free assay, competition with immobilised ligand | 1 µM | remaining binding | 73% |
| O=C(c1ccccc1)[C@H]1Cc2c(cc([N+](=O)[O-])cc2[N+](=O)[O-])[C@@H](O)[C@@]12C(=O)Nc1ccccc12 | CDK4 | cell-free assay, inhibitor, TR-FRET | 1 µM | inhibition | 39.5% |
| CN(C)c1nccc(-c2cnc3ncccn23)n1 | CDK4 | binding | 1 µM | remaining binding | 71% |
| Cc1ccc(C(=O)NCc2ccsc2)cc1C#Cc1cn(C(C)C)c2ncnc(N)c12 | CDK4 with cyclin D3 | enzyme activity, inhibitor | 1 µM | activity vs control | 92% |
| N#CCCc1ccc2c(c1)-c1[nH]c3ccc([N+](=O)[O-])cc3c1CC(=O)N2 | CDK4 with cyclin D1 | cell-free assay | 0.5 µM | remaining signal | 11.8% |
| CC(=O)N1CCC(c2ccc(C(=O)NC(=N)N)cc2C(F)(F)F)CC1 | CDK4 | cell-free assay, competition with immobilised ligand | 1 µM | remaining binding | 100% |
| Cc1sc(C(=O)NC2COC2)cc1-n1cc(NC(=O)Nc2c(F)cccc2Cl)cn1 | CDK4 with cyclin D3 | enzyme activity, inhibitor | 10 µM | remaining activity | 96.5% |
| CC(C)(O)[C@H]1CC[C@H](Nc2ccc3ncc(-c4cccc(C(F)(F)F)c4)n3n2)CC1 | CDK4 with cyclin D1 | enzyme activity, inhibitor | 1 µM | remaining activity | 90.5% |
| O=C1NC(=O)c2cc(Nc3ccc(F)cc3)c(Nc3ccc(F)cc3)cc21 | CDK4 with cyclin D1 | cell-free assay | 0.5 µM | remaining signal | 101% |
| CC(C)(C)c1nc(-c2cccc(NS(=O)(=O)c3c(F)cccc3F)c2F)c(-c2ccnc(N)n2)s1 | CDK4 with cyclin D3 | enzyme activity, inhibitor, radiometric | 1 µM | remaining activity | 119% |
| Cc1ccc(NC(=O)c2ccc(C)c(C(F)(F)F)c2)cc1C#Cc1nn(C2CCC(O)CC2)c2ncnc(N)c12 (stereo not shown) | CDK4 with cyclin D3 | cell-free assay | 10 µM | remaining signal | 86% |
| CO[C@@H](C)c1c(Nc2ccc([C@@H](N(C)C(=O)C3CCS(=O)(=O)CC3)C(F)(F)F)cc2)cnc2cc(Cl)nn12 | CDK4 with cyclin D1 | cell-free assay, competition with immobilised ligand | 1 µM | remaining binding | 100% |
| Oc1cccc(-c2nc(N3CCOCC3)c3oc4ncccc4c3n2)c1 | CDK4 with cyclin D1 | cell-free assay | 0.5 µM | remaining signal | 102% |
| CN(CCCC(F)(F)F)c1nccc(-c2cnn3ncccc23)n1 | CDK4 | binding | 1 µM | remaining binding | 100% |
| CS(=O)(=O)NCC[C@H](NC(=O)c1cncc2c1cnn2-c1ccc(F)cc1)c1ccnc(S(C)(=O)=O)c1 | CDK4 | cell-free assay, competition with immobilised ligand | 1 µM | remaining binding | 100% |
| C[C@@H]1CCN(c2nccc(-c3cnn4ncccc34)n2)C1 | CDK4 with cyclin D3 | binding | 1 µM | remaining binding | 76% |
| O=C(c1ccc(Br)cc1)[C@H]1Cc2c(cc([N+](=O)[O-])cc2[N+](=O)[O-])[C@@H](O)[C@@]12C(=O)Nc1ccccc12 | CDK4 | cell-free assay, inhibitor, TR-FRET | 1 µM | inhibition | 29.5% |
